Among the data in ChEMBL document CHEMBL5653631, “A Potent and Selective ULK1 Inhibitor Suppresses Autophagy and Sensitizes Cancer Cells to Nutrient Stress” (iScience, 2018) are fold change (FC) and inhibition values, retold here.

Test [1] concerns the target Tau-tubulin kinase 2 (Homo sapiens) (UniProt Q6IQ55). Nature of the test: Inhibition of human recombinant TTBK2 at 15 nM related to control ULK1.
The target of test [2] is RAF proto-oncogene serine/threonine-protein kinase (Homo sapiens) (UniProt P04049). Nature of the test: Inhibition of human recombinant RAF1 at 15 nM in presence of ATP by radiometric assay relative to control.
Test [3] relates to U2OS. Nature of the test: Inhibition of autophagy in human U2OS cells assessed as reduction in phagophore formation at 5 uM incubated for 2.5 hrs by Fluorescent microscopy based analysis. Type of test: functional, cell-based. The gist of the method: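 U2OS cells treated 2.5 hr with vehicle or 100 nM AZD8055, with or without 5 μM inhibitor; fixed and immunostained for endogenous ATG12; ATG12-positive puncta (phagophores) assessed by fluorescence microscopy.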

Test [4] concerns the target RAC-alpha serine/threonine-protein kinase (Homo sapiens) (UniProt P31749). Put plainly: Inhibition of human recombinant AKT1 at 40 nM in presence of ATP by radiometric assay relative to control. The gist of the method: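 Panel of 327 recombinant human kinases in radiometric activity assays, each screened in duplicate at a single inhibitor concentration; percent activity remaining relative to vehicle control, percent inhibition taken as 100 minus activity remaining.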

In test [5] the target is Serine/threonine-protein kinase mTOR (Homo sapiens) (UniProt P42345). Put plainly: Inhibition of human recombinant FRAP at 40 nM in presence of ATP by radiometric assay relative to control.
The target in test [6] is Ribosomal protein S6 kinase alpha-4 (Homo sapiens) (UniProt O75676). Put plainly: Inhibition of human recombinant MSK2 at 40 nM in presence of ATP by radiometric assay relative to control.
Test [7] has as its target Tyrosine-protein kinase Fgr (Homo sapiens) (UniProt P09769). Nature of the test: Inhibition of human recombinant FGR at 500 nM in presence of ATP by radiometric assay relative to control.
Test [8] concerns the target Mitogen-activated protein kinase 11 (Homo sapiens) (UniProt Q15759). Put plainly: Inhibition of human recombinant p38beta at 500 nM related to control ULK1.
For test [9], the target named is T1, Myosin-IIIb (Homo sapiens) (UniProt Q8WXR4).
T1 sequence (whole entry): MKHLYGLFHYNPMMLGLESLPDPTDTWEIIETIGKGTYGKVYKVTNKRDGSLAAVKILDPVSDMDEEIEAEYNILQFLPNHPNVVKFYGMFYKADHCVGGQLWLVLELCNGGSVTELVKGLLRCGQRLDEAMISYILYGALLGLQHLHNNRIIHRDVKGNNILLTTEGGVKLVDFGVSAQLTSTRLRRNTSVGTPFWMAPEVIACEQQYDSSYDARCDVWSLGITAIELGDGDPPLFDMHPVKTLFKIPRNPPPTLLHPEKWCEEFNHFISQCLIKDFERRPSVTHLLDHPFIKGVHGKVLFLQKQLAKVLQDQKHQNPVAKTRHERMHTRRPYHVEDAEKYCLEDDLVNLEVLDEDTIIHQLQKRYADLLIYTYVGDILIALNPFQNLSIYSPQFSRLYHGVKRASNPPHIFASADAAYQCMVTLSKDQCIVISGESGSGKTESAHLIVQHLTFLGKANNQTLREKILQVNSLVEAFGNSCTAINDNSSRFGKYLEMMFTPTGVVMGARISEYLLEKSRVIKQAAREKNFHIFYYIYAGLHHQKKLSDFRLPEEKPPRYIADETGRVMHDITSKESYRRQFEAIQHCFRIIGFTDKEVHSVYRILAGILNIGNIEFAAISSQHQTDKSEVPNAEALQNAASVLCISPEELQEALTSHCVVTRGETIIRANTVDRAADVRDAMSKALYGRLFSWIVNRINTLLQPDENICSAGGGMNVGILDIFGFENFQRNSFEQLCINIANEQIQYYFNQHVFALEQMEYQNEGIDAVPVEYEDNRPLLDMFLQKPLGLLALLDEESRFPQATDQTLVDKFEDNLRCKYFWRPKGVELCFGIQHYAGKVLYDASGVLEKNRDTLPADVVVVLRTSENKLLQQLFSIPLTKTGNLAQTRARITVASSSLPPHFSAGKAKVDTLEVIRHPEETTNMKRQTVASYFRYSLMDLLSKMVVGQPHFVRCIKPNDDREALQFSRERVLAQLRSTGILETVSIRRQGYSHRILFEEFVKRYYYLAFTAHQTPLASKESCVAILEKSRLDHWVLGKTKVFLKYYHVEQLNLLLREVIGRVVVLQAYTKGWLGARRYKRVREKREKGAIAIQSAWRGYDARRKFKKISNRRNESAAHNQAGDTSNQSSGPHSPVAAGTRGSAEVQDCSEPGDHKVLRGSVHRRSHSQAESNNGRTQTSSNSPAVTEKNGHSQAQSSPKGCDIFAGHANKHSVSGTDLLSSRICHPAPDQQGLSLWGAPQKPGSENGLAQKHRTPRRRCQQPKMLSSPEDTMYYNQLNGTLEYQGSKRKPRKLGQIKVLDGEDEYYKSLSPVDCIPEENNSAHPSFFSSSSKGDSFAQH
Put plainly: Inhibition of human recombinant MYO3B at 500 nM in presence of ATP by radiometric assay relative to control.

For test [10], the target named is T2, Tyrosine-protein kinase receptor TYRO3 (Homo sapiens) (UniProt Q06418).
T2 sequence (whole entry): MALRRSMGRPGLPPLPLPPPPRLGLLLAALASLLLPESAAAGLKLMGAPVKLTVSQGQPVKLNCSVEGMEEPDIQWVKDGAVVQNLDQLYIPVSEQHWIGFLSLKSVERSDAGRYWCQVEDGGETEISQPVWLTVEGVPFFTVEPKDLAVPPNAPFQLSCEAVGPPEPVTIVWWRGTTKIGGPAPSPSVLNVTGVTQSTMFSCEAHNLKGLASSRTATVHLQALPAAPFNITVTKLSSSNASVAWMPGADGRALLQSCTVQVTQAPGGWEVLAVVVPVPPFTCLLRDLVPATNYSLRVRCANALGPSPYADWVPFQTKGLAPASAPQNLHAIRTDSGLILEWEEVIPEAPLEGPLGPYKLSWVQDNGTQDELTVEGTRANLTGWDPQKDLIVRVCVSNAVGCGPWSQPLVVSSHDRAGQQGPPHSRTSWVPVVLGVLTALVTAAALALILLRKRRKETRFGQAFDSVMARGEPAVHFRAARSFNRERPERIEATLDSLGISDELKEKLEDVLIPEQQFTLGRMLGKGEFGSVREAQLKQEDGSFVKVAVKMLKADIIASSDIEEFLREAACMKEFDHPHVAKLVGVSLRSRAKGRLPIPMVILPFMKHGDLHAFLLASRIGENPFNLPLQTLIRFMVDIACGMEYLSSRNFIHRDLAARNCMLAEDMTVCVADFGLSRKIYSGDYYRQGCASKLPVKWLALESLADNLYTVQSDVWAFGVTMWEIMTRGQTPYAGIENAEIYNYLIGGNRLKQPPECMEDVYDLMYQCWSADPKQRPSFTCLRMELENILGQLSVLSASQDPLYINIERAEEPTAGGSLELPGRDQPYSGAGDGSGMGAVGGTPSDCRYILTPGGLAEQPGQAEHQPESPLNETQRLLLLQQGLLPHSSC
Nature of the test: Inhibition of human recombinant TYRO3 at 500 nM related to control ULK1.

Activity calls are given as the source filed them. The rule behind the calls is not given here.

Chain of RAC-alpha serine/threonine-protein kinase (Homo sapiens) (P31749 whole entry): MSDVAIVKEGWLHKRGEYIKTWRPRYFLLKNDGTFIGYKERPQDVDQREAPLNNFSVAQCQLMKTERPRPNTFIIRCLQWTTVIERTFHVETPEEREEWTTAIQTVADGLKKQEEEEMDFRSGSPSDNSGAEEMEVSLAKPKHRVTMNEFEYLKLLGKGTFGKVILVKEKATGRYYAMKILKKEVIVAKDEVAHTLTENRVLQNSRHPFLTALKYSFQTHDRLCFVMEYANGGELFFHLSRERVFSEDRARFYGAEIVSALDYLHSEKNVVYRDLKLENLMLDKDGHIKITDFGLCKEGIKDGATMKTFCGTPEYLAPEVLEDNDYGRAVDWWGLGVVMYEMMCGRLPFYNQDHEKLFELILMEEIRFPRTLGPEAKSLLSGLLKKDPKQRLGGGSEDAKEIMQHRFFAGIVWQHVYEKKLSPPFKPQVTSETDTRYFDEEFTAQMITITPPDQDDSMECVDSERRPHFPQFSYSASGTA
Chain of RAF proto-oncogene serine/threonine-protein kinase (Homo sapiens) (P04049 whole entry): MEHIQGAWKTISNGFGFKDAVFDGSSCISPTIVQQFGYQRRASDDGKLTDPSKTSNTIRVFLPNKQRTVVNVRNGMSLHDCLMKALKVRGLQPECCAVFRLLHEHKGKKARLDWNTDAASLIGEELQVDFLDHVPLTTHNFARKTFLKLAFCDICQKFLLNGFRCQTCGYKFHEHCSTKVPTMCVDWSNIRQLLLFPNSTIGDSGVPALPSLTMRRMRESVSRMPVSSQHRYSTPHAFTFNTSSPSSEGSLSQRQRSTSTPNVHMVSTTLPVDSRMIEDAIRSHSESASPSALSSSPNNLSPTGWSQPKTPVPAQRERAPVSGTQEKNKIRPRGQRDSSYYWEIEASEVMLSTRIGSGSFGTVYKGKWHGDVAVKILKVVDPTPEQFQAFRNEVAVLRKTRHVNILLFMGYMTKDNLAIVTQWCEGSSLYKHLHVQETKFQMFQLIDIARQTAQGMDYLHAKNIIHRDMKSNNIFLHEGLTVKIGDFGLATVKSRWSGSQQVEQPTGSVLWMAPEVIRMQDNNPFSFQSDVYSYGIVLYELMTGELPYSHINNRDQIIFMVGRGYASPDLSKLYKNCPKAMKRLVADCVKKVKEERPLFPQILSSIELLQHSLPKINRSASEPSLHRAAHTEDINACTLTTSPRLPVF
Chain of Ribosomal protein S6 kinase alpha-4 (Homo sapiens) (O75676 whole entry, looked up): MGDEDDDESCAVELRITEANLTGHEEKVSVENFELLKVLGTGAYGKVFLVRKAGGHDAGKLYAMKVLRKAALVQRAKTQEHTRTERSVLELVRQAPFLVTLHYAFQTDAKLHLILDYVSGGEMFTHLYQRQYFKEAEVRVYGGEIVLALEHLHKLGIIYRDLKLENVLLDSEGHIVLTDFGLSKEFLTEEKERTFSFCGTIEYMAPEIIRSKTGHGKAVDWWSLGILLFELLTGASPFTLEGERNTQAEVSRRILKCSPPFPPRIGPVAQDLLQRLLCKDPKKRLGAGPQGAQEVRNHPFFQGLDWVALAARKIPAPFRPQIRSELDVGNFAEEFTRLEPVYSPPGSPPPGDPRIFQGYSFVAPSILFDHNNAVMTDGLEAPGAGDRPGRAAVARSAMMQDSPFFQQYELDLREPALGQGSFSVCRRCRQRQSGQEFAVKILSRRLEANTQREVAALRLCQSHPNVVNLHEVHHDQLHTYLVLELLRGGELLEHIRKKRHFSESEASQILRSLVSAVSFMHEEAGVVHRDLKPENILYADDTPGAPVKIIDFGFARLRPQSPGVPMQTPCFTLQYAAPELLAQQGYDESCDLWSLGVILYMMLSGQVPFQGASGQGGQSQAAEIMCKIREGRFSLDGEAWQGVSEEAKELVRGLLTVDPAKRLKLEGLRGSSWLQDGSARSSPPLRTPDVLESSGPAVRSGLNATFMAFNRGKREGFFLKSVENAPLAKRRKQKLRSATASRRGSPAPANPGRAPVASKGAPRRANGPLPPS
Chain of Tyrosine-protein kinase Fgr (Homo sapiens) (P09769 2-529 limits assumed): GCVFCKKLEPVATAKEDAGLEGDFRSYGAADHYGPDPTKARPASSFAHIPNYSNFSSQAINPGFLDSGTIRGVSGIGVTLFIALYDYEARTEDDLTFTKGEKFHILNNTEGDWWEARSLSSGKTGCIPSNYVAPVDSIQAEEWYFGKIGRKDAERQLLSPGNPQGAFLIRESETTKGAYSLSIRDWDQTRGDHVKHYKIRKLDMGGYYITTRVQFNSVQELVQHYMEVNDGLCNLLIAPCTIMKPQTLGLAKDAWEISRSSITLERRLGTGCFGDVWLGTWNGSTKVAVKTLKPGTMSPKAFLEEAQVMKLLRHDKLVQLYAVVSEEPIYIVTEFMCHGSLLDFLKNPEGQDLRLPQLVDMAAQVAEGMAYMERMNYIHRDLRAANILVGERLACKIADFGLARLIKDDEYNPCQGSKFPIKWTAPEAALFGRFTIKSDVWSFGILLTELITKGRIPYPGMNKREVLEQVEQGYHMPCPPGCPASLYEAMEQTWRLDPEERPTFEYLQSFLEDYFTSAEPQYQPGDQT
Chain of Mitogen-activated protein kinase 11 (Homo sapiens) (Q15759 whole entry): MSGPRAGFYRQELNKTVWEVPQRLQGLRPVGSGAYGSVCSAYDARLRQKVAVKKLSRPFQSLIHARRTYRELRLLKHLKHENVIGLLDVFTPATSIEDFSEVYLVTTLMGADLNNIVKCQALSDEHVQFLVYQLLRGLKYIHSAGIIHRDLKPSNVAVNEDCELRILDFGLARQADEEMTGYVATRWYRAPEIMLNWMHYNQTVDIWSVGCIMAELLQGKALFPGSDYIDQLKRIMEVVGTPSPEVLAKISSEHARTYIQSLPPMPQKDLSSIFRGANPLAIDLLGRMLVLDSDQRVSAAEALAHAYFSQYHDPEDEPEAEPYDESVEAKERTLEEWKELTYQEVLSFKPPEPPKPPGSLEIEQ
Chain of Tau-tubulin kinase 2 (Homo sapiens) (Q6IQ55 whole entry): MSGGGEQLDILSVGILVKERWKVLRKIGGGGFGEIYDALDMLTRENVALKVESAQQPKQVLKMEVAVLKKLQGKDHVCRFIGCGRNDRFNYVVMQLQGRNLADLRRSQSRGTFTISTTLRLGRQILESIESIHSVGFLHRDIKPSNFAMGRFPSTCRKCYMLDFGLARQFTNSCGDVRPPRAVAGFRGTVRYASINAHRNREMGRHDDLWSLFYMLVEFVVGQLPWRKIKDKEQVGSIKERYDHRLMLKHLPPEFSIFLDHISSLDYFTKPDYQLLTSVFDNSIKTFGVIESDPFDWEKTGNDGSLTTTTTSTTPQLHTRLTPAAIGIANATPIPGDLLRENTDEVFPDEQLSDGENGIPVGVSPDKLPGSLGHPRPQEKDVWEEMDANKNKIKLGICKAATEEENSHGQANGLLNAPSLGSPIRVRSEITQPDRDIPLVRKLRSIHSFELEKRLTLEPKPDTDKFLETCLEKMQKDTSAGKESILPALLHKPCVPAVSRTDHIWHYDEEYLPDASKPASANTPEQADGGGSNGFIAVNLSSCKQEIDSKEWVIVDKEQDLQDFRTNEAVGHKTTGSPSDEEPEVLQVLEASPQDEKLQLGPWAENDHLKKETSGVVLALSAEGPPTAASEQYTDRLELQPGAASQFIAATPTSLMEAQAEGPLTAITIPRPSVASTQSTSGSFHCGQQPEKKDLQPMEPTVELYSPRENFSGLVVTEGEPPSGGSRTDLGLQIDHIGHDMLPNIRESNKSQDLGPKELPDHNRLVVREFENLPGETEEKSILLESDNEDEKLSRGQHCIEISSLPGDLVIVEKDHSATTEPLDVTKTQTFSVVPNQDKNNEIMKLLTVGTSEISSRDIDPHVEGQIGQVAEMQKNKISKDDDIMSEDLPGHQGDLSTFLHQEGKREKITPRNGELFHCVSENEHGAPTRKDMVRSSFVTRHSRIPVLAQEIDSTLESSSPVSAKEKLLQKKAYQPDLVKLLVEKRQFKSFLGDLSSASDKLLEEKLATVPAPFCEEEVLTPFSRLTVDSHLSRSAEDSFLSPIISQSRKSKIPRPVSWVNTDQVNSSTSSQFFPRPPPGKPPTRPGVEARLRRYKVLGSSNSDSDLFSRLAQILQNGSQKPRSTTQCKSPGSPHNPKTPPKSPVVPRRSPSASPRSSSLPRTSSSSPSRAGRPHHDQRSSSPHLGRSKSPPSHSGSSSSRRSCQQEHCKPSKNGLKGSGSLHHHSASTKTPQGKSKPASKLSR

Turning to `CC(C)[C@H](NC(=O)c1cc(-c2cnn3cc(-c4ccc(OCCN5CCCCC5)cc4)cnc23)cs1)C(F)(F)F`, the fold change (FC) in test [1] amounted to 0. Further, in test [2], the inhibition was determined as 8%.

For the compound `O=C(N[C@@H](C1CC1)C(F)(F)F)c1cc(-c2cnn3cc(-c4ccc(F)cc4)cnc23)cs1`, in test [3], the inhibition entry was “Active”. Moreover, the inhibition in test [4], in test [5] and in test [6] was 0% each time.

Take `CNC(=O)c1ccccc1Oc1nc(Nc2cc(OC)c(OC)c(OC)c2)ncc1Br`: the inhibition in test [7] worked out at 8%; in test [9], 11%. Besides, the values for the fold change (FC) in test [8] and in test [10] were 0.03 and 0.14, respectively.
